Assay type in all cases: ADME, organism-based
Data set [1] is described as follows: Pharmacokinetic parameter in Male Wistar rats at 10 mg/kg oral administration. To be noted: rat, in vivo. On the set-up: dose 10 mg/kg, route oral. In short, it runs like this: (§1)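 Male Wistar rats; oral arm fasted 14 h, dosed as suspension in 0.25% CMC; IV arm given via tail vein in DMSO 6.6%/Cremophor ELP 6.6%/ethanol 3.3%/saline 83.3%. Retro-orbital blood drawn at 0.05, 0.5, 1, 2, 4, 6, 8, 10 and 21 h. Parameters include AUC0-∞, Cmax, Tmax, Kel, T1/2, Vd, Cl, f. Mean ± SD, n = 4.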

For the next data set, the system named is Rattus norvegicus. The data set can be described thus: (§2) Pharmacokinetic parameter in Male Wistar rats at 3 mg/kg intravenous administration. On the set-up: dose 3 mg/kg, route intravenous. To be noted: in vivo. The gist of the method:
as §1

Data set [2] can be described thus: as §2. On the set-up: dose 3 mg/kg, route intravenous. The note with it: rat, in vivo. In short, it runs like this: as §1

`CCO[C@@H](Cc1ccc(OCCN2c3ccccc3Oc3ccccc32)cc1)C(=O)O` [RAGAGLITAZAR]: in data set [1], the AUC – broadly, concentration integrated over time – stood at 71400 ng·h/mL; the highest level (Cmax) was 17200 ng/mL; the time of peak concentration (Tmax) (in general, the time from dosing to the highest level) worked out at 1.5 h; the bioavailability (as a rule, dose-corrected exposure relative to a reference, in per cent) was found to be 77%. In data set [1], the half-life (commonly the time needed for the level to fall by half in the phase considered) was 2.81 h and the k el was 6.94e-05 s⁻¹. Moreover, the Vd (in general, the apparent volume that relates the amount in the body to the concentration in plasma or blood) in the data set with Rattus norvegicus turned out to be 36.92 mL. Also, in data set [2], the AUC is 27800 ng·h/mL; the concentration peaked (Cmax) at 18300 ng/mL; the clearance (as a rule, the volume of plasma or blood freed of the substance per unit of time) was 0.355 mL/min; the half-life was 4.69 h. The k el in data set [2] was 4.17e-05 s⁻¹.

For the origin of these results see ChEMBL document CHEMBL1134556, “(-)3-[4-[2-(Phenoxazin-10-yl)ethoxy]phenyl]-2-ethoxypropanoic acid [(-)DRF 2725]: a dual PPAR agonist with potent antihyperglycemic and lipid modulating activity” (J Med Chem, 2001).
